In ChEMBL document CHEMBL2440062, “New nucleotide-competitive non-nucleoside inhibitors of terminal deoxynucleotidyl transferase: discovery, characterization, and crystal structure in complex with the target” (J Med Chem, 2013):

Tests used:
[1] = tested on: HeLa; assay: Cytotoxicity against TdT-deficient human HeLa cells assessed as growth inhibition after 24 to 48 hrs by MTT assay; format: cell-based
Outline: (§1)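 MOLT-4 cells were grown in RPMI-1640 and HeLa cells in DMEM, with 10% FCS at 37 °C. Cells were seeded at 10^5 per well, given 24 h to attach, then exposed to compounds (0.1–100 range) for 24 or 48 h. MTT at 1 mg/mL was added for 2 h at 37 °C, formazan was dissolved in DMSO, and absorbance read at 550 nm versus 0.5% DMSO vehicle. IC50 was obtained by regression, in triplicate.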

[2] = molecular target: DNA polymerase beta (Homo sapiens, UniProt P06746); assay: Inhibition of human recombinant DNA polymerase beta
[3] = molecular target: T1, DNA polymerase lambda (Homo sapiens) (UniProt Q9UGP5); assay: Inhibition of human recombinant full length DNA polymerase lambda using [3H]dTTP as substrate and 10 poly(dA)/oligo(dT) as template-primer after 15 mins by scintillation counting analysis
T1 sequence (whole entry): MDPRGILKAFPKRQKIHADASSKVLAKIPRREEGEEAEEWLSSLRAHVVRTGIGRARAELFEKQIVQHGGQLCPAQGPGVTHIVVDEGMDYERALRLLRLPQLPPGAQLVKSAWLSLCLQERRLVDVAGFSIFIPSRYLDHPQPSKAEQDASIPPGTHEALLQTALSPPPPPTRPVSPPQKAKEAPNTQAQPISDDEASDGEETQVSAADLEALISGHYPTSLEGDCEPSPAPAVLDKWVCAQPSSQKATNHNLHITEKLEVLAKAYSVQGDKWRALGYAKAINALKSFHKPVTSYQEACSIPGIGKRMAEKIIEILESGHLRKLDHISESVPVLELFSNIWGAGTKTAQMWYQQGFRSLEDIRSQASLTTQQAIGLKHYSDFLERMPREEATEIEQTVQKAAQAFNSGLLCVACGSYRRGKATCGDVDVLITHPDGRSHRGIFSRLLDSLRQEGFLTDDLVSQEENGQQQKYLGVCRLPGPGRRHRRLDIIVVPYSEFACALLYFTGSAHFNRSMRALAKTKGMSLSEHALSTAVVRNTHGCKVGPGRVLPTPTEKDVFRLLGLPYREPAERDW
Outline: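 Recombinant full-length human pol λ at 50 nM was assayed with 0.2 μM poly(dA)/oligo(dT)10:1 (3′-OH ends) and 5 μM [3H]dTTP (5 Ci/mmol). Incubation was 15 min at 37 °C. TCA precipitates were scintillation counted.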

[4] = tested on: MOLT-4; assay: Cytotoxicity against human MOLT4 cells overexpressing TdT assessed as growth inhibition after 24 to 48 hrs by MTT assay; format: functional, cell-based; outline: as §1
[5] = molecular target: T1, DNA polymerase lambda (Homo sapiens); assay: Inhibition of human recombinant full length DNA polymerase lambda TdT-like activity using [3H]dNTP as substrate after 10 mins by scintillation counting analysis
Outline: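 Full-length recombinant human pol λ (>90% pure) was tested for template-independent activity. Acid-insoluble radioactivity was counted, and ID50 came from dose–response fitting.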

[6] = molecular target: DNA nucleotidylexotransferase (Homo sapiens, UniProt P04053); assay: Inhibition of human recombinant TdT using [3H]dNTP as substrate after 10 mins by scintillation counting analysis
Outline: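 TdT was from Trevigen. TCA-precipitated radioactivity was counted. ID50 came from dose–response fitting. For kinetics, DNA or dNTP was varied at increasing inhibitor, and Ki was obtained via Cheng–Prusoff for a competitive model.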

Sequence of DNA nucleotidylexotransferase (P04053 whole entry): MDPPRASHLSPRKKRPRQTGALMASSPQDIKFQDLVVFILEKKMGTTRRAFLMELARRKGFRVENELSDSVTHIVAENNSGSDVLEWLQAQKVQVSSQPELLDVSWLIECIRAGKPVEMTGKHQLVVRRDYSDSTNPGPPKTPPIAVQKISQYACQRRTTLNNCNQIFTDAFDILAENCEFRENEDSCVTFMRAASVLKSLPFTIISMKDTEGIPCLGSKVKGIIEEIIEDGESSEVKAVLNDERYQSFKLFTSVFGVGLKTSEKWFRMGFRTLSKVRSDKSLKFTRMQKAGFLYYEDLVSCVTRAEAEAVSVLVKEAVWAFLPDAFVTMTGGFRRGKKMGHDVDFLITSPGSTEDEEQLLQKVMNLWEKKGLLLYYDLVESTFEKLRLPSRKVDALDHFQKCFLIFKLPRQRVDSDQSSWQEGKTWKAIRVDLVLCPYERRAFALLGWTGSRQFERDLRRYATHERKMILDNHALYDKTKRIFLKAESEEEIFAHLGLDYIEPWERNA

IC50 [2]	ID50 [3]	ID50 [5]	ID50 [6]	SMILES	IC50 [1]	IC50 [4]
> 40 µM	> 40 µM	> 40 µM	> 40 µM	CCOC(=O)C(=O)CC(=O)/C=C/c1cn(Cc2ccccc2)c2ccccc12	> 40 µM	> 40 µM
> 40 µM	9 µM	> 40 µM	31 µM	O=C(/C=C/c1cn(-c2ccc(Cl)cc2)c2ccccc12)CC(=O)C(=O)O	> 40 µM	27 µM
> 40 µM	> 40 µM	40 µM	24 µM	O=C(/C=C/c1cn(CC(=O)N2CCOCC2)c2ccccc12)CC(=O)C(=O)O	> 40 µM	> 40 µM
> 40 µM	> 40 µM	> 40 µM	> 40 µM	CCCn1cc(/C=C/C(=O)CC(=O)C(=O)OCC)c2ccccc21	–	–
> 40 µM	> 40 µM	> 40 µM	10 µM	COc1ccc(Cn2cc(/C=C/C(=O)CC(=O)C(=O)O)c3ccccc32)cc1	> 40 µM	> 40 µM
> 40 µM	> 40 µM	> 40 µM	3.1 µM	CCCn1cc(/C=C/C(=O)CC(=O)C(=O)O)c2ccccc21	> 40 µM	50 µM
> 40 µM	> 40 µM	27 µM	20 µM	CCOC(=O)C(=O)CC(=O)/C=C/c1cc(C(=O)c2ccccc2F)c[nH]1	> 40 µM	15 µM
> 40 µM	> 40 µM	> 40 µM	> 40 µM	CCOC(=O)C(=O)CC(=O)/C=C/c1cn(CC(=O)N(C)C)c2ccccc12	–	–
> 40 µM	> 40 µM	35 µM	0.78 µM	O=C(/C=C/c1cc(C(=O)c2cccc(F)c2)c[nH]1)CC(=O)C(=O)O	> 40 µM	> 40 µM
40 µM	> 40 µM	34 µM	1.4 µM	N#Cc1ccc(Cn2cc(/C=C/C(=O)CC(=O)C(=O)O)c3ccccc32)cc1	> 40 µM	> 40 µM
> 40 µM	6 µM	> 40 µM	> 40 µM	CCOC(=O)C(=O)CC(=O)/C=C/c1cn(-c2ccc(Cl)cc2)c2ccccc12	–	–
> 40 µM	> 40 µM	> 40 µM	> 40 µM	CCOC(=O)C(=O)CC(=O)/C=C/c1cc(C(=O)c2ccccc2)cn1Cc1ccc(C#N)cc1	–	–
> 40 µM	> 40 µM	> 40 µM	> 40 µM	C/C=C/Cn1cc(/C=C/C(=O)CC(=O)C(=O)OCC)c2ccccc21	–	–
> 40 µM	> 40 µM	> 40 µM	40 µM	CCOC(=O)C(=O)CC(=O)/C=C/c1cn(Cc2ccc(O)cc2)c2ccccc12	–	–
> 40 µM	> 40 µM	> 40 µM	40 µM	CCOC(=O)C(=O)CC(=O)/C=C/c1cn(Cc2ccc(Cl)cc2)c2ccccc12	–	–
40 µM	> 40 µM	> 40 µM	6.8 µM	N#Cc1ccc(Cn2cc(C(=O)c3ccccc3)cc2/C=C/C(=O)CC(=O)C(=O)O)cc1	> 40 µM	40 µM
> 40 µM	> 40 µM	44 µM	6 µM	CCOC(=O)C(=O)CC(=O)/C=C/c1cc(C(=O)c2cccc(F)c2)c[nH]1	> 40 µM	30 µM
> 40 µM	> 40 µM	> 40 µM	> 40 µM	CCOC(=O)C(=O)CC(=O)/C=C/c1cn(Cc2ccc(OC)cc2)c2ccccc12	–	–

The remaining lines, values behind:

SMILES	IC50 [2]	ID50 [3]	ID50 [5]	ID50 [6]	IC50 [1]	IC50 [4]
C/C=C/Cn1cc(/C=C/C(=O)CC(=O)C(=O)O)c2ccccc21	> 40 µM	> 40 µM	5 µM	7.3 µM	> 40 µM	> 40 µM
O=C(/C=C/c1cn(-c2ccc(O)cc2)c2ccccc12)CC(=O)C(=O)O	> 40 µM	> 40 µM	> 40 µM	5.2 µM	> 40 µM	> 40 µM
CCCCn1cc(/C=C/C(=O)CC(=O)C(=O)OCC)c2ccccc21	> 40 µM	> 40 µM	> 40 µM	> 40 µM	–	–
CCOC(=O)C(=O)CC(=O)/C=C/c1cn(Cc2ccc(F)cc2)c2ccccc12	> 40 µM	> 40 µM	> 40 µM	> 40 µM	–	–
O=C(/C=C/c1cn(Cc2ccccc2)c2ccccc12)CC(=O)C(=O)O	> 40 µM	> 40 µM	1.7 µM	7.9 µM	> 40 µM	15 µM
CCOC(=O)C(=O)CC(=O)/C=C/c1cn(Cc2ccc(C#N)cc2)c2ccccc12	> 40 µM	> 40 µM	> 40 µM	> 40 µM	–	–
N#Cc1ccc(C(=O)c2c[nH]c(/C=C/C(=O)CC(=O)C(=O)O)c2)cc1	> 40 µM	> 40 µM	40 µM	1.1 µM	> 40 µM	> 40 µM
CCOC(=O)C(=O)CC(=O)/C=C/c1cc(C(=O)c2ccccc2)cn1Cc1ccc(F)cc1	> 40 µM	> 40 µM	> 40 µM	> 40 µM	–	–
C/C=C/n1cc(/C=C/C(=O)CC(=O)C(=O)OCC)c2ccccc21	> 40 µM	> 40 µM	> 40 µM	> 40 µM	–	–
CC(C)CCn1cc(/C=C/C(=O)CC(=O)C(=O)O)c2ccccc21	> 40 µM	> 40 µM	> 40 µM	16.3 µM	> 80 µM	20 µM
C/C=C/n1cc(/C=C/C(=O)CC(=O)C(=O)O)c2ccccc21	> 40 µM	> 40 µM	10 µM	33 µM	> 40 µM	> 40 µM
O=C(/C=C/c1cc(C(=O)c2ccccc2)cn1Cc1ccccc1)CC(=O)C(=O)O	> 40 µM	> 40 µM	20 µM	16 µM	> 40 µM	> 40 µM
CCOC(=O)C(=O)CC(=O)/C=C/c1cc(C(=O)c2ccc(F)cc2)c[nH]1	> 40 µM	11 µM	> 40 µM	4.1 µM	> 40 µM	6.3 µM
C=C(C)Cn1cc(/C=C/C(=O)CC(=O)C(=O)OCC)c2ccccc21	> 40 µM	> 40 µM	> 40 µM	> 40 µM	–	–
CC(C)=Cn1cc(/C=C/C(=O)CC(=O)C(=O)O)c2ccccc21	> 40 µM	> 40 µM	9 µM	13.8 µM	> 40 µM	30 µM
O=C(/C=C/c1cn(Cc2ccc(F)cc2)c2ccccc12)CC(=O)C(=O)O	> 40 µM	> 40 µM	> 40 µM	10 µM	> 40 µM	> 40 µM
CCOC(=O)C(=O)CC(=O)/C=C/c1cn(-c2ccccc2)c2ccccc12	–	> 40 µM	> 40 µM	> 40 µM	–	–
O=C(/C=C/c1cc(C(=O)c2ccc(F)cc2)c[nH]1)CC(=O)C(=O)O	> 40 µM	> 40 µM	40 µM	0.58 µM	> 40 µM	> 40 µM
CCOC(=O)C(=O)CC(=O)/C=C/c1cn(-c2ccc(O)cc2)c2ccccc12	> 40 µM	> 40 µM	> 40 µM	> 40 µM	–	–
CCOC(=O)C(=O)CC(=O)/C=C/c1cc(C(=O)c2ccccc2)cn1Cc1ccccc1	> 40 µM	> 40 µM	> 40 µM	> 40 µM	–	–
CCOC(=O)C(=O)CC(=O)/C=C/c1cn(CC(=O)N2CCOCC2)c2ccccc12	> 40 µM	> 40 µM	> 40 µM	> 40 µM	–	–
CCOC(=O)C(=O)CC(=O)/C=C/c1cn(CCC(C)C)c2ccccc12	> 40 µM	> 40 µM	> 40 µM	> 40 µM	–	–
CCOC(=O)C(=O)CC(=O)/C=C/c1cn(C=C(C)C)c2ccccc12	> 40 µM	> 40 µM	> 40 µM	> 40 µM	–	–
